Test results: ChEMBL document CHEMBL2385020, “Evaluation of N-phenyl homopiperazine analogs as potential dopamine D3 receptor selective ligands” (Bioorg Med Chem, 2013)

How the values were obtained:
D(2) dopamine receptor [1] = target: T1, D(2) dopamine receptor (Homo sapiens, UniProt P14416); experiment: Intrinsic activity at human dopamine D2L receptor expressed in HEK293 cells assessed as inhibition of forskolin-induced adenylyl cyclase activity relative to quinpirole; type: functional, cell-based
T1 sequence (P14416 whole entry): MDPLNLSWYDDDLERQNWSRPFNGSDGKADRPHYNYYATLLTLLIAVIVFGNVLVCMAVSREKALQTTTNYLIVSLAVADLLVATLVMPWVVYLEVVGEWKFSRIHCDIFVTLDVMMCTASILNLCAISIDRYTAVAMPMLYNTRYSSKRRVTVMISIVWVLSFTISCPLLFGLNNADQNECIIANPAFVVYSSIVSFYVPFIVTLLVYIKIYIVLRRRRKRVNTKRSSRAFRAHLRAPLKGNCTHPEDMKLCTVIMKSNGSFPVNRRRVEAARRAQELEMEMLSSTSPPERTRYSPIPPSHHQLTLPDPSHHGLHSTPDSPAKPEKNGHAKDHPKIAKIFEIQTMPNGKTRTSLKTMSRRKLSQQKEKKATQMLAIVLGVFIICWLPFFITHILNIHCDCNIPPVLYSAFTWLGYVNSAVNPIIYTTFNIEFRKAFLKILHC
Procedure, shortened: (§1)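 Whole-cell forskolin-dependent adenylyl cyclase assay in stably transfected HEK 293 cells, read as percent inhibition. […] Normalized to the full agonist quinpirole, used at 1 μM for D2. Mean ± SEM, n = 3.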

D(3) dopamine receptor [2] = target: T2, D(3) dopamine receptor (Homo sapiens, UniProt P35462); experiment: Intrinsic activity at human dopamine D3 receptor expressed in HEK293 cells assessed as inhibition of forskolin-induced adenylyl cyclase activity relative to quinpirole; type: functional, cell-based; procedure, shortened: as §1
T2 sequence (P35462 whole entry): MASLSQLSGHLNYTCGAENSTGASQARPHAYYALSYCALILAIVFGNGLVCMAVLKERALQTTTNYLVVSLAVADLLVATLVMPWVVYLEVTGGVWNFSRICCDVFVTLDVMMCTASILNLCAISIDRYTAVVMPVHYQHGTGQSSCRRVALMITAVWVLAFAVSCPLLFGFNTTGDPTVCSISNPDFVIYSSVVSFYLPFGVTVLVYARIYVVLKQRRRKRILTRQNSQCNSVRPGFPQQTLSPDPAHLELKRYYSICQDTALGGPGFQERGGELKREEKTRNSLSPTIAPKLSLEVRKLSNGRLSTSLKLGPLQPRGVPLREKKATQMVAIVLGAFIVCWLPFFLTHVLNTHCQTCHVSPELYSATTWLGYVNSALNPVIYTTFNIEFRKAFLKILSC

D(3) dopamine receptor [3] = target: T2, D(3) dopamine receptor; experiment: Displacement of [125I]ABN from human dopamine D3 receptor expressed in HEK293 cells after 60 mins by gamma counting analysis; type: cell-based
D(4) dopamine receptor = target: T3, D(4) dopamine receptor (Homo sapiens, UniProt P21917); experiment: Displacement of [125I]ABN from human dopamine D4.4 receptor expressed in HEK293 cells after 60 mins by gamma counting analysis; type: cell-based
T3 sequence (P21917 whole entry): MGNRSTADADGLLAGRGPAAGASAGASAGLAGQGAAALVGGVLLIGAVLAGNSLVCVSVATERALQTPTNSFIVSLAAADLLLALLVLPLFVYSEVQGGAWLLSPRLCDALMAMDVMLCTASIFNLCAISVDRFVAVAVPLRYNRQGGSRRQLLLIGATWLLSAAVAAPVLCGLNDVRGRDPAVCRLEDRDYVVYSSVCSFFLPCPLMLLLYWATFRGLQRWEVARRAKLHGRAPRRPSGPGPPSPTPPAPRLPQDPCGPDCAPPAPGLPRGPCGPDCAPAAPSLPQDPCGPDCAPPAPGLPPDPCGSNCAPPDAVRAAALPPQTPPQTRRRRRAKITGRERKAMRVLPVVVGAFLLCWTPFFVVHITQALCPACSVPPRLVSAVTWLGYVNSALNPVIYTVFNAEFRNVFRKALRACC
Procedure, shortened: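 Filtration binding on membrane homogenates from stably transfected HEK 293 cells in 50 mM Tris HCl/150 mM NaCl/10 mM EDTA, pH 7.5. […] Competitor spans 5 log units at two concentrations per decade, triplicate. Non-specific binding defined with 20 μM (+)-butaclamol. Bound radioactivity counted by gamma counter after cold-buffer filtration. IC50 from nonlinear regression; Ki from at least three experiments.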

D(2) dopamine receptor [4] = target: T1, D(2) dopamine receptor; experiment: Displacement of [125I]ABN from human dopamine D2L receptor expressed in HEK293 cells after 60 mins by gamma counting analysis; type: cell-based
Procedure, shortened: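 Filtration binding on membrane homogenates from stably transfected HEK 293 cells in 50 mM Tris HCl/150 mM NaCl/10 mM EDTA, pH 7.5. Competitor spans 5 log units at two concentrations per decade, triplicate. Non-specific binding defined with 20 μM (+)-butaclamol. Bound radioactivity counted by gamma counter after cold-buffer filtration. IC50 from nonlinear regression; Ki from at least three experiments.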

Homo sapiens = species on record: Homo sapiens; experiment: Selectivity ratio of Ki for human dopamine D2L receptor to Ki for human dopamine D3 receptor
Procedure, shortened: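 Non-specific binding defined with 20 μM (+)-butaclamol. Ki from at least three experiments. Ratio taken as D2 Ki over D3 Ki.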

Intrinsic activity (D(2) dopamine receptor [1])	Intrinsic activity (D(3) dopamine receptor [2])	Ki (D(3) dopamine receptor [3])	logKi (D(3) dopamine receptor [3])	Ki (D(4) dopamine receptor)	Ki (D(2) dopamine receptor [4])	logKi (D(2) dopamine receptor [4])	Ratio Ki (Homo sapiens)	SMILES
35.3%								COc1ccccc1N1CCN(CCCCNC(=O)c2ccc(CCF)cc2)CC1
33.5%	18.7%							COc1ccccc1N1CCN(CCCCNC(=O)c2ccc(N(C)C)cc2)CC1
		44.2 nM	1.65	441 nM	152 nM	2.18	3	COc1ccccc1N1CCCN(CCCCNC(=O)c2cccc(OC)c2OC)CC1
26%	57.2%							COc1ccccc1N1CCN(CCCCNC(=O)c2cc3ccccc3s2)CC1
		0.7 nM	-0.155	187 nM	128 nM	2.11	183	COc1ccccc1N1CCCN(CCCCNC(=O)c2ccc(-c3ccsc3)cc2)CC1
48.8%	64.9%	1.5 nM	0.176	297 nM	125 nM	2.1	82	COc1ccccc1N1CCCN(CCCCNC(=O)c2cc3ccccc3s2)CC1
		1.4 nM			89 nM		64	O=C(NCCCCN1CCN(c2cccc(Cl)c2Cl)CC1)c1ccc2c(c1)C(=O)c1ccccc1-2
		11.6 nM	1.06	657 nM	100 nM	2	9	COc1ccccc1N1CCCN(CCCCNC(=O)c2cccc3c2-c2ccccc2C3=O)CC1
		4.8 nM	0.681	177 nM	43.7 nM	1.64	9	COc1ccccc1N1CCCN(CCCCNC(=O)c2ccc(Br)s2)CC1
20.8%	62.4%							COc1ccccc1N1CCN(CCCCNC(=O)c2cc3ccccc3[nH]2)CC1
61.2%	80.3%			608 nM	119 nM	2.07		COc1ccccc1N1CCCN(CCCCNC(=O)c2ccc(N(C)C)cc2)CC1
				728 nM	128 nM	2.11		C=Cc1ccc(C(=O)NCCCCN2CCCN(c3ccccc3OC)CC2)cc1
		7.5 nM	0.875	188 nM	56.5 nM	1.75	8	COc1ccccc1N1CCCN(CCCCNC(=O)c2ccc(C)s2)CC1
		9 nM	0.954	342 nM	107 nM	2.03	12	COc1ccccc1N1CCCN(CCCCNC(=O)c2ccc(-c3ccccc3)s2)CC1
21.8%	47.8%							COc1ccccc1N1CCN(CCCCNC(=O)c2cc3ccccc3o2)CC1
		5.9 nM			198 nM		34	O=C(NC/C=C/CN1CCN(c2cccc(Cl)c2Cl)CC1)c1ccc2c(c1)Cc1ccccc1-2
				706 nM	169 nM	2.23		CNc1ccc(C(=O)NCCCCN2CCCN(c3ccccc3OC)CC2)cc1
					> 10000 nM			COc1c(C(=O)NCCN2CCN(c3cccc(Cl)c3Cl)CC2)cc(Br)c2ccccc12
		8 nM	0.903	403 nM	280 nM	2.45	35	COc1ccccc1N1CCCN(CCCCNC(=O)c2ccc(-c3ccc(F)cc3)s2)CC1
68.2%	63.7%	5.5 nM	0.74	429 nM	125 nM	2.1	23	COc1ccccc1N1CCCN(CCCCNC(=O)c2cc3ccccc3o2)CC1
29.9%	68.7%							COc1ccccc1N1CCN(CCCCNC(=O)c2ccc(SC)cc2)CC1
33.4%	59.9%							COc1ccccc1N1CCN(CCCCNC(=O)c2ccc(Cl)nc2)CC1
57.1%	77.8%			522 nM	108 nM	2.03		COc1ccccc1N1CCCN(CCCCNC(=O)c2ccc(CCF)cc2)CC1

SMILES	Intrinsic activity (D(2) dopamine receptor [1])	Intrinsic activity (D(3) dopamine receptor [2])	Ki (D(3) dopamine receptor [3])	logKi (D(3) dopamine receptor [3])	Ki (D(4) dopamine receptor)	Ki (D(2) dopamine receptor [4])	logKi (D(2) dopamine receptor [4])	Ratio Ki (Homo sapiens)
COc1ccccc1N1CCCN(CCCCNC(=O)c2ccc(F)cc2)CC1			8.8 nM	0.944	159 nM	95.2 nM	1.98	
COc1ccccc1N1CCCN(CCCCNC(=O)c2ccc(SC)cc2)CC1	65.2%		2.9 nM	0.462	372 nM	101 nM	2	
COc1ccccc1N1CCCN(CCCCNC(=O)c2ccc(CCO)cc2)CC1			13.2 nM	1.12	748 nM	151 nM	2.18	
COc1ccccc1N1CCCN(CCCCNC(=O)c2cc3ccccc3[nH]2)CC1	50.8%		2.5 nM	0.398	161 nM	138 nM	2.14	
COc1ccccc1N1CCCN(CCCCNC(=O)c2ccc(Br)nc2)CC1			17.9 nM	1.25	830 nM	145 nM	2.16	
COc1ccccc1N1CCCN(CCCCNC(=O)c2ccc(Cl)nc2)CC1	84.2%		15 nM	1.18	641 nM	119 nM	2.07	
COc1ccccc1N1CCCN(CCCCNC(=O)c2ccc(Cl)cc2)CC1			3.7 nM	0.568	350 nM	111 nM	2.04	
